The values that follow come from PubChem BioAssay.

Activity calls are given as the source filed them.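 How the source made its calls, unless noted: active means fluorescence slope higher than the sample average by over 3 SD (cut at about -0.22 in these data, passing the limit was not always enough); inactive means the rest.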

Broadly, the inhibition is the drop in the measured response relative to a control, in per cent.

Assay [1] is described as follows: inhibitors of TNFa-induced NFkB p65 translocation, primary screen, imaging, HUVEC, MLSMR starter and 10KST1 sets (AID 438;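 active means inhibition above 20% together with a positive visual image hit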;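 further: compound added about 3h40 before a 20 min TNFalpha stimulation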;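 on inhibition: signal is the nuclear over cytoplasmic p65 intensity ratio per well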). The note with it: HUVEC TNFa-induced p65 nuclear translocation; cell count: measured here: nuclei count (cytotoxicity indicator), at 2.08 µM; inhibition: at 2 µM, stronger effect = higher value, 0% TNFa-plus-vehicle, 100% no-TNFa wells.
The nature of assay [2]: inhibitors of mutant huntingtin aggregation, primary screen, imaging, exon1htt(103Q)mCFP cells, high-content imaging (AID 483;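 active means visual image review flags a hit and inhibition of aggregation exceeds 20%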;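 further: compound exposure lasted 3 days before fixation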;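 on nuclei count: percent of the per-plate median nuclei count of sample wells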). The following applies: exon1htt(103Q)mCFP cell line, aggregate imaging, at 2 µM; inhibition of aggregation: stronger effect = higher value; nuclei count: measured here: cell count, toxicity.
The nature of assay [3]: inhibitors of E-selectin induction by TNFa, primary screen, imaging, HUVEC, immunofluorescence, MLSMR starter and 10KST1 sets (AID 487;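 active means visually confirmed hit in the image check and inhibition above 20%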;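 on inhibition: signal is fraction of cell area covered by stained E-selectin grains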;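 on nuclei count: 100% = median nuclei count of all wells on the same plate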). The following applies: HUVEC TNFalpha-induced E-selectin immunofluorescence imaging, at 2 µM; inhibition: stronger effect = higher value; nuclei count: measured here: cell number, toxicity.
The target in assay [4] is Voltage-gated potassium channel subunit beta-2 (Rattus norvegicus) (UniProt P62483). As to the kind of experiment: KvBeta enzyme negative modulators, primary screen, biochemical, NADPH fluorescence (AID 622).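 Further: slope of raw intensity against log time taken from 70 to 1610 s.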 The following applies: recombinant KvBeta, 4-cyanobenzaldehyde reduction, at 10 µM, stronger effect = higher value.
Sequence of Voltage-gated potassium channel subunit beta-2 (Rattus norvegicus) (P62483 whole entry, looked up): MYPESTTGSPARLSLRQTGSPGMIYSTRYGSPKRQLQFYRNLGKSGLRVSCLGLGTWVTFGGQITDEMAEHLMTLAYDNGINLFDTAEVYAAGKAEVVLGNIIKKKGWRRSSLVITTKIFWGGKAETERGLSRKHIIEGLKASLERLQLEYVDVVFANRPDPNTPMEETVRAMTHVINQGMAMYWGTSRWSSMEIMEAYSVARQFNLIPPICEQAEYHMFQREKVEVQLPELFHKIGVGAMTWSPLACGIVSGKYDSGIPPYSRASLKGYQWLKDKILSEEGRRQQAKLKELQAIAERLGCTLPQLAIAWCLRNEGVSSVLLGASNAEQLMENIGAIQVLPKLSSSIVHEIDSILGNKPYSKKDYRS
Assay [5] has the same target. As to the kind of experiment: KvBeta positive modulators, primary screen, biochemical, NADPH fluorescence (AID 623;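 active means NADPH fluorescence slope more negative than the mean of all samples by about 3 SD, 99.7% confidence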;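 further: fluorescence intensity change per second fitted from 20 to 320 s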). The note with it: Recombinant KvBeta, NADPH fluorescence decrease slope, 10 min; at 10 µM; stronger effect = lower value.
For assay [6], the target named is Muscarinic acetylcholine receptor M4 (Homo sapiens) (UniProt P08173). Kind of assay: compounds altering M4/GIRK thallium flux, either direction, primary screen, M4 allosteric agonist project, cell-based, HEK293 M4/GIRK, BTC-AM (AID 625;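 active means fluorescence slope after compound addition differing from the mean of all tested samples at 99.7% confidence, mostly higher but some lower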;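 further: thallium influx through GIRK channels coupled to M4 in HEK293 cells with BTC-AM dye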). The note with it: at 10 µM, actives lie on both sides. Put shortly: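 System: HEK293 cells with M4 receptor and GIRK channels | Incubation: Cells overnight at 37 °C, BTC-AM loading 1 h, reads 2 min total | Technique: Kinetic BTC-AM fluorescence sampled at 1 Hz, 10 s pre-addition baseline | Measure: Post-addition slope, 15–24 s, of baseline-normalized fluorescence | Control set: Carbachol positive, DMSO negative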
Sequence of Muscarinic acetylcholine receptor M4 (Homo sapiens) (P08173 whole entry, looked up): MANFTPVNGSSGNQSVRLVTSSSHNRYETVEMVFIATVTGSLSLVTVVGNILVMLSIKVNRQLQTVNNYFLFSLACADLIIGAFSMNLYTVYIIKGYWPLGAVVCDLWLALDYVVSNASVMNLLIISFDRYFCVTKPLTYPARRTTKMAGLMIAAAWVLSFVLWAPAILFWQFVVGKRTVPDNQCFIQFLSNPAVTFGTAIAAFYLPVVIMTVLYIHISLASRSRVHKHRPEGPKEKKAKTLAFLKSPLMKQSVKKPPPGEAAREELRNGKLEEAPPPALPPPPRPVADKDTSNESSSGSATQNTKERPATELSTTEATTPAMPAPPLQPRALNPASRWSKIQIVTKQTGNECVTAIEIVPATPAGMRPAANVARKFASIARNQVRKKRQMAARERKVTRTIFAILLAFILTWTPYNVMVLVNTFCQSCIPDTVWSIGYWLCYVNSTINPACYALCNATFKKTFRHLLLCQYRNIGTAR

Assay [7] is described as follows: inhibitors of Sendai virus-induced IRF3 signaling, primary screen, TLR/RLR signaling modifier project, cell-based, Sendai virus stimulus, luciferase, 10K MLSCN set (AID 602276;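 active means inhibition at or above 50% at 10 µM; inactive means inhibition below 50%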;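 further: firefly luciferase from ISG56 promoter only with Renilla not read in this screen; 0% = Sendai virus plus DMSO and 100% = medium plus DMSO without virus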). The following applies: HEK293 RL24 IRF3 luciferase reporter, at 10 µM, stronger effect = higher value. In general terms: Reporter assays use an easily measured gene product as a stand-in for the process of interest.

The nature of assay [8]: inhibitors of poly I:C-induced TLR3 signaling, primary screen, cell-based, poly I:C stimulus, luciferase, 10K MLSCN set (AID 602277;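 active means inhibition of the reporter signal at or above 50%; inactive means inhibition below 50%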). The following applies: HEK293-TLR3 RL24 IRF3 luciferase reporter, at 10 µM, stronger effect = higher value.

On to `O=C(c1cc(-c2cccs2)on1)N1CCc2ccccc2C1`, for which the cell count in assay [1] came to 490. Besides, the inhibition was -4.5% (inactive) in assay [1], -28.9% (inactive) in assay [3], 4.86% (inactive) in assay [7] and -18.5% (inactive) in assay [8]. For the same compound, the inhibition of aggregation in assay [2] is -23.8% (inactive). Also, the nuclei count in assay [2] amounted to 106%; in assay [3] it was 96.8%. For the same compound, the fluorescence slope in assay [4] was -0.441 (inactive); in assay [6], 0.00464 (inactive). Moreover, the NADPH fluorescence slope in assay [5] is -4.4e-06 (inactive).
Regarding `O=S(=O)(NCCCCCNS(=O)(=O)c1ccccc1)c1ccccc1`, the cell count in assay [1] was found to be 468. Moreover, the inhibition in assay [1] was 4.3% (inactive); in assay [3], -56.2% (inactive); in assay [7], 20.2% (inactive); in assay [8], 22.6% (inactive). For the same compound, the inhibition of aggregation in assay [2] was -5% (inactive). Further, the nuclei count in assay [2] was found to be 104%; in assay [3], 142%. The fluorescence slope in assay [4] is -0.547 (inactive); in assay [6] it was 0.00488 (inactive). For the same compound, the NADPH fluorescence slope in assay [5] is -3.3e-05 (inactive).
With `C=C(c1cccc2ccccc12)P(=O)(O)O`, the cell count in assay [1] was 429. The inhibition in assay [1] was 11.9% (inactive); in assay [3], 18.6% (inactive); in assay [7], 17.7% (inactive); in assay [8], 22.1% (inactive). For the same compound, the inhibition of aggregation in assay [2] was 18.4% (inactive). For the same compound, the nuclei count was 92.8% in assay [2] and 99.8% in assay [3]. Further, the fluorescence slope in assay [4] is -0.493 (inactive); in assay [6], 0.00428 (inactive). Besides, the NADPH fluorescence slope in assay [5] was -0.000279 (inactive).
Take `CCOC(=O)CS(=O)(=O)c1nc(-c2ccccc2)cc(C(F)(F)F)n1`: the cell count in assay [1] was found to be 380. The inhibition in assay [1] is 2.8% (inactive); in assay [3], -15.5% (inactive); in assay [7], 20.1% (inactive); in assay [8], 32.7% (inactive). Further, the inhibition of aggregation in assay [2] is -12.2% (inactive). Besides, the nuclei count in assay [2] amounted to 102%; in assay [3] it was 116%. Further, the figures for the fluorescence slope in assay [4] and in assay [6] were -0.462 (inactive) and 0.00498 (inactive), respectively. For the same compound, the NADPH fluorescence slope in assay [5] is -1.5e-05 (inactive).
In the case of `CCCC(=O)Nc1ccccc1NC(=O)CCC`, the cell count in assay [1] is 353. Besides, the inhibition was -5.6% (inactive) in assay [1], -23.8% (inactive) in assay [3], 14.4% (inactive) in assay [7] and 15.4% (inactive) in assay [8]. For the same compound, the inhibition of aggregation in assay [2] is -10.5% (inactive). In addition, the nuclei count amounted to 103% in assay [2] and 109% in assay [3]. For the same compound, the fluorescence slope was -0.434 (inactive) in assay [4] and 0.00516 (inactive) in assay [6]. In assay [5], the NADPH fluorescence slope is -6e-05 (inactive).
Take `Cc1ccc(OC(=O)NC2CCS(=O)(=O)C2)cc1C` (centres undefined): the cell count in assay [1] is 395. Further, the inhibition in assay [1] was -0.3% (inactive); in assay [3], -107% (inactive); in assay [7], 12.7% (inactive); in assay [8], 17.3% (inactive). Also, in assay [2], the inhibition of aggregation is -6.1% (inactive). The nuclei count in assay [2] is 98.6%; in assay [3] it was 116%. For the same compound, the values for the fluorescence slope in assay [4] and in assay [6] were -0.617 (inactive) and 0.00398 (inactive), respectively. The NADPH fluorescence slope in assay [5] was -2.5e-07 (inactive).
Take `CCOc1ccccc1C(=O)NCCCn1ccnc1`: the cell count in assay [1] worked out at 469. For the same compound, the inhibition in assay [1] is 5.5% (inactive); in assay [3], -89.5% (inactive); in assay [7], 11.4% (inactive); in assay [8] it was 8.04% (inactive). Besides, the inhibition of aggregation in assay [2] is 6.9% (inactive). The nuclei count in assay [2] is 96.2%; in assay [3], 121%. Also, the fluorescence slope in assay [4] is -0.576 (inactive); in assay [6], 0.00757 (inactive). Also, the NADPH fluorescence slope in assay [5] was -6.1e-05 (inactive).
In the case of `Nc1ccc(Sc2nnnn2-c2ccccc2)c(Cl)c1`, the cell count in assay [1] was 312. Further, the inhibition is -5.1% (inactive) in assay [1], -4% (inactive) in assay [3], 8.66% (inactive) in assay [7] and 13% (inactive) in assay [8]. Further, the inhibition of aggregation in assay [2] is 8% (inactive). In addition, the nuclei count in assay [2] was 108%; in assay [3], 78.5%. Besides, the values for the fluorescence slope in assay [4] and in assay [6] were -0.468 (inactive) and 0.00613 (inactive), respectively. Moreover, the NADPH fluorescence slope in assay [5] is -3.4e-05 (inactive).
With `COc1cccc(OCC(O)CN2CCN(CCO)CC2)c1` (centres undefined), in assay [1], the cell count came to 383. Besides, the inhibition was -1% (inactive) in assay [1], -46.4% (inactive) in assay [3], 8.25% (inactive) in assay [7] and 13.5% (inactive) in assay [8]. Further, the inhibition of aggregation in assay [2] was -24.6% (inactive). Further, the nuclei count in assay [2] was 105%; in assay [3], 102%. The values for the fluorescence slope in assay [4] and in assay [6] were -0.475 (inactive) and 0.00352 (inactive), respectively. Also, in assay [5], the NADPH fluorescence slope is -0.000292 (inactive).
In the case of `CCOC(=O)C1CCCN(C(=O)c2cc3c(C)nc4ccccc4c3o2)C1` (centres undefined), the cell count in assay [1] came out at 525. Also, the inhibition in assay [1] is -14.7% (inactive); in assay [3], -91.4% (inactive); in assay [7], 14.5% (inactive); in assay [8], 5.32% (inactive). For the same compound, in assay [2], the inhibition of aggregation was 8.7% (inactive). Moreover, the nuclei count is 100% in assay [2] and 119% in assay [3]. Also, the fluorescence slope is -0.522 (inactive) in assay [4] and 0.00625 (inactive) in assay [6]. For the same compound, in assay [5], the NADPH fluorescence slope was 0.000185 (inactive).
Consider `Cc1[nH]c(=O)[nH]c(=O)c1S(=O)(=O)N(C)Cc1ccccc1`, for which, in assay [1], the cell count is 433. The inhibition in assay [1] is 1.1% (inactive); in assay [3] it was -90.2% (inactive); in assay [7], 3.97% (inactive); in assay [8] it was 13.8% (inactive). In assay [2], the inhibition of aggregation is -2.7% (inactive). Further, the nuclei count in assay [2] and in assay [3] was 110% in each case. Further, the fluorescence slope in assay [4] was -0.491 (inactive); in assay [6] it was 0.00478 (inactive). Besides, the NADPH fluorescence slope in assay [5] was 3.7e-05 (inactive).
In the case of `CCC1(CC)NC(=O)NC1=O`, the cell count in assay [1] was 665. The inhibition in assay [1] is 2.2% (inactive); in assay [3], 12.8% (inactive); in assay [7] it was 16.7% (inactive); in assay [8], 8.56% (inactive). In addition, the inhibition of aggregation in assay [2] was -5.3% (inactive). In addition, the results for the nuclei count in assay [2] and in assay [3] were 89.9% and 106%, respectively. Moreover, the values for the fluorescence slope in assay [4] and in assay [6] were -0.588 (inactive) and 0.00419 (inactive), respectively. The NADPH fluorescence slope in assay [5] was -8.1e-05 (inactive).
`O=C(c1cn(-c2ccccc2)nc1-c1cccs1)N1CCN(c2ccccn2)CC1`: the cell count in assay [1] turned out to be 465. Also, the inhibition was -10.8% (inactive) in assay [1], -83% (inactive) in assay [3], 6.18% (inactive) in assay [7] and -18.9% (inactive) in assay [8]. The inhibition of aggregation in assay [2] was 11.5% (inactive). In addition, the nuclei count in assay [2] stood at 84.1%; in assay [3] it was 150%. Further, the fluorescence slope was -0.421 (inactive) in assay [4] and 0.00586 (inactive) in assay [6]. The NADPH fluorescence slope in assay [5] is 4e-05 (inactive).
On to `COC(=O)c1ccc(CNC(=O)COc2ccccc2Br)o1`, for which the cell count in assay [1] worked out at 712. Also, the inhibition in assay [1] is -13.6% (inactive); in assay [3] it was 0.2% (inactive); in assay [7], 5.53% (inactive); in assay [8], 1.32% (inactive). Also, the inhibition of aggregation in assay [2] was -7.2% (inactive). Also, the figures for the nuclei count in assay [2] and in assay [3] were 110% and 81.7%, respectively. In addition, the fluorescence slope in assay [4] was -0.556 (inactive); in assay [6], 0.00463 (inactive). Further, the NADPH fluorescence slope in assay [5] is -8.6e-06 (inactive).
